Laboratory results as given in ChEMBL document CHEMBL2331444, “Design, development and evaluation of novel dual PPARδ/PPARγ agonists” (Bioorg Med Chem Lett, 2013).
The source made the active and inactive calls.

How the values were obtained:
Type in all cases: cell-based
[1] = target: T1, Peroxisome proliferator-activated receptor gamma (Mus musculus) (UniProt P37238); experiment: Agonist activity at PPARgamma in mouse 3T3L1 cells assessed as downregulation of CD36 mRNA level at 10 uM after 6 days […] relative to control; conditions: 3T3-L1
T1 sequence (whole entry): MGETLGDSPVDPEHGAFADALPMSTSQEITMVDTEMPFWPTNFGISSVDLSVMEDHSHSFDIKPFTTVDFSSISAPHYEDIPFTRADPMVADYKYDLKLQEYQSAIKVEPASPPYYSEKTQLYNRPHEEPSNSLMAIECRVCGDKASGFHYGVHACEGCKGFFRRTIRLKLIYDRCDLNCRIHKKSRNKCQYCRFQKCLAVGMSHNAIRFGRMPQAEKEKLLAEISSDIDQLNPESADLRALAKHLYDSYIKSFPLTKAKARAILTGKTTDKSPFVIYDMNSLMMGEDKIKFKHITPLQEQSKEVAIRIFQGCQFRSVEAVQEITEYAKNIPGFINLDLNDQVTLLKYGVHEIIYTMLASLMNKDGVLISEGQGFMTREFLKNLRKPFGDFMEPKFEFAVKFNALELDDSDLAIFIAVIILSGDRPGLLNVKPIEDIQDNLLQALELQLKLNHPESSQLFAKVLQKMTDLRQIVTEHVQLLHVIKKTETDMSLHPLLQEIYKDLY

[2] = target: T1, Peroxisome proliferator-activated receptor gamma (Mus musculus); experiment: Agonist activity at PPARgamma in mouse 3T3L1 cells assessed as upregulation of HSL mRNA level at 10 uM after 6 days […] relative to control; conditions: 3T3-L1
[3] = target: T1, Peroxisome proliferator-activated receptor gamma (Mus musculus); experiment: Agonist activity at PPARgamma in mouse 3T3L1 cells assessed as downregulation of DGAT mRNA level at 10 uM after 6 days […] relative to control; conditions: 3T3-L1
[4] = target: T2, Peroxisome proliferator-activated receptor gamma (Homo sapiens) (UniProt P37231); experiment: Transactivation of PPARgamma (unknown origin) expressed in HEK293 cells co-transfected with AP2-PPRE by luciferase reporter gene assay
T2 sequence (whole entry): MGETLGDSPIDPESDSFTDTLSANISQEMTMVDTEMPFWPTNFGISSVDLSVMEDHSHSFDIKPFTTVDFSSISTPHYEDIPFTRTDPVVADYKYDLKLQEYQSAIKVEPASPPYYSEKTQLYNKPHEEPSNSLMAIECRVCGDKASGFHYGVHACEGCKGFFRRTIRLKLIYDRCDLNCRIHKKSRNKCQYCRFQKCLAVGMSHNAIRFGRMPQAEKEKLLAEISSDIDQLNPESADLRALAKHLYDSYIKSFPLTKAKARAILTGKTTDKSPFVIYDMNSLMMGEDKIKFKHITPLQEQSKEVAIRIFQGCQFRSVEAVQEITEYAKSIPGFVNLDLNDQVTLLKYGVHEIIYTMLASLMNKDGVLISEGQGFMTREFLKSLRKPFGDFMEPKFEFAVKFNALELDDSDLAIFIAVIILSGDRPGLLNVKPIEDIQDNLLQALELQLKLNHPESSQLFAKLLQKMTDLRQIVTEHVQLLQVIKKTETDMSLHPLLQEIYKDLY
Summary of the method: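 PPRE reporter plasmid (AP2 promoter element) transiently co-transfected into HEK-293 cells with RXR, PPARγ and β-galactosidase vectors using Lipofectamine 2000. Cells were treated across a dose–response series, plotted on a log(μM) axis from about −2 to 2. Luciferase was read as relative light units on a luminometer and normalised to β-galactosidase activity measured with ONPG.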

[5] = target: T1, Peroxisome proliferator-activated receptor gamma (Mus musculus); experiment: Agonist activity at PPARgamma in mouse 3T3L1 cells assessed as upregulation of MCAD mRNA level at 10 uM after 6 days […] relative to control; conditions: 3T3-L1
[6] = target: T1, Peroxisome proliferator-activated receptor gamma (Mus musculus); experiment: Agonist activity at PPARgamma in mouse 3T3L1 cells assessed as upregulation of ATGL mRNA level at 10 uM after 6 days […] relative to control; conditions: 3T3-L1
[7] = target: T1, Peroxisome proliferator-activated receptor gamma (Mus musculus); experiment: Agonist activity at PPARgamma in mouse 3T3L1 cells assessed as downregulation of FABP mRNA level at 10 uM after 6 days […] relative to control; conditions: 3T3-L1
[8] = target: T1, Peroxisome proliferator-activated receptor gamma (Mus musculus); experiment: Agonist activity at PPARgamma in mouse 3T3L1 cells assessed as downregulation of FATP mRNA level at 10 uM after 6 days […] relative to control; conditions: 3T3-L1
[9] = target: T1, Peroxisome proliferator-activated receptor gamma (Mus musculus); experiment: Agonist activity at PPARgamma in mouse 3T3L1 cells assessed as upregulation of ADPN mRNA level at 10 uM after 6 days […] relative to control; conditions: 3T3-L1
[10] = target: T3, Peroxisome proliferator-activated receptor delta (Mus musculus) (UniProt P35396); experiment: Agonist activity at PPARdelta in mouse 3T3L1 cells assessed as upregulation of PDK4 mRNA level at 10 uM after 6 days […] relative to control; conditions: 3T3-L1
T3 sequence (whole entry): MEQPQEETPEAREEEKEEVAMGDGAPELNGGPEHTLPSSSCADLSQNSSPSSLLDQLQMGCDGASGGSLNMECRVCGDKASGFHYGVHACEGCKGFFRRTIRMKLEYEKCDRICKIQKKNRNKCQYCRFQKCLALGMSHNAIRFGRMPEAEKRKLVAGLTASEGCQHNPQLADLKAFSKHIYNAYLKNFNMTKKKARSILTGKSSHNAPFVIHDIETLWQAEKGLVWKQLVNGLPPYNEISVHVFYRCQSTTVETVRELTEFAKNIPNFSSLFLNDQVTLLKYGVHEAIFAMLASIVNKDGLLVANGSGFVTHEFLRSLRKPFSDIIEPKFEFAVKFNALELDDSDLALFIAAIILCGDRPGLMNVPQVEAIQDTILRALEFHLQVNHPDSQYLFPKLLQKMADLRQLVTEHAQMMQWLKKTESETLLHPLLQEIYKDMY

Measured: Activity

Cc1ccc(CNCCCN(Cc2ccc(C(=O)O)cc2)Cc2cc(C(F)(F)F)cc(C(F)(F)F)c2)cc1
active: all assays above
